From PubChem BioAssay
Compounds with a hit are over-represented: about 2.6% of the library has one in this group of screens.
IMP-1 inh – blocks Pseudomonas aeruginosa IMP-1 metallo-beta-lactamase. purified IMP-1, nitrocefin hydrolysis, epi-absorbance fluorescence. inhibition, % at 5.6 µM. hit rate 0.45% among 290,000. AID 1556;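 active means inhibition above the mean plus 3 SD of all compounds in the same screening run, cut at about 4.5% in these data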;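 further: 0% = IMP-1 with DMSO and 100% = DMSO wells lacking enzyme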
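System: purified recombinant IMP-1 beta-lactamase. Medium: Zinc- and detergent-supplemented HEPES buffer, pH 7.1. Compound: one 5.6 µM dose […]. Schedule: 15 min preincubation plus 25 min reaction at 25 °C. Technique: Epi-absorbance fluorescence, 480 nm excitation, 530 nm emission.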
RanGTP-Impb inh – inhibitors of RanGTP-importin-beta interaction, primary screen, biochemical, FRET, CFP-Ran, YFP-importin-beta, homogeneous; inhibition, % (concentration not given with the values); hit rate 1.1% among 300,000; cell-free CFP-Ran/YFP-importin-beta FRET ratio;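 active means more than half of the replicate wells show a fall in the fluorescence ratio signal beyond about 16%, limit read from the data, passing the limit was not always enough; inconclusive means exactly half of the replicate wells pass the set limit; inactive means fewer than half of replicates pass the limit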;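 further: 0% = DMSO wells and 100% = Ran loaded with GDP instead of GTP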
Runt-CBFb FRET – blocks binding of human RUNX1 Runt domain to CBFb; inhibition, % at 20 µM; Cerulean-Runt/Venus-CBFb FRET ratio 530/480, 1 h; hit rate 0.46% among 220,000;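 active means inhibition over about 50% at 20 µM in the single-dose screen, limit read from the data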;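 further: 0% = DMSO wells and 100% = excess unlabeled CBFb competitor control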
Target sequence (Q01196 whole entry, looked up, the tested form may be a part): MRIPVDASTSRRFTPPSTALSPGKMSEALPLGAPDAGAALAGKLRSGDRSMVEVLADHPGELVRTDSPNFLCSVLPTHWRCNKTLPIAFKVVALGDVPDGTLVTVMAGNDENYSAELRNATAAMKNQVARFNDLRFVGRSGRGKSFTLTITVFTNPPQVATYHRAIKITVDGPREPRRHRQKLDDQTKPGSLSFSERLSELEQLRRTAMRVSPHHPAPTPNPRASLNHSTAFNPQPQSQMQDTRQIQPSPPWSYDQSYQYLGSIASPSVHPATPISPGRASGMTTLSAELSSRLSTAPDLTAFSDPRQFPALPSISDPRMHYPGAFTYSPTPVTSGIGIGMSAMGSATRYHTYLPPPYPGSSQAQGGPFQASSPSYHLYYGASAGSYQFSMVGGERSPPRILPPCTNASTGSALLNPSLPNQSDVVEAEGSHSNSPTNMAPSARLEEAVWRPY
Target sequence (Q13951 whole entry, looked up, the tested form may be a part): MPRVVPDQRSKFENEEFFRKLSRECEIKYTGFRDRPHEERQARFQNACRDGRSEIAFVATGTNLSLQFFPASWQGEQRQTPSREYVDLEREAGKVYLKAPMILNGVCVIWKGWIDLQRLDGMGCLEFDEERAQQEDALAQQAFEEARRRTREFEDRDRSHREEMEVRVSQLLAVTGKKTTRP
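Reagent – Venus-CBFb binding partner, 100 nM · Assay system – Cerulean-tagged RUNX1 Runt domain (FRET donor) fusion protein · Input – 100 nM per protein · Incubation – two 1 h room-temperature incubations shielded from light · Measured by – FRET fluorescence · Medium – Tris buffer pH 7.5 with salts and BSA · Benchmarks – unlabeled CBFb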
VIM-2 inh – blocks Pseudomonas aeruginosa VIM-2 metallo-beta-lactamase; purified VIM-2, nitrocefin hydrolysis, epi-absorbance fluorescence; inhibition, % at 5.6 µM; hit rate 0.89% among 290,000;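 active means inhibition above the mean of all tested compounds plus 3 SD, cutoff set per screening run, cut at about 7.5% in these data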;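 further: red hydrolysis product quenches plate fluorescence so inhibitors raise well fluorescence; 0% = enzyme with DMSO and 100% = DMSO without enzyme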
Runt-SMMHC FRET – blocks binding of human RUNX1 Runt domain to CBFb-SMMHC; AID 1434; inhibition, % at 20 µM; Cerulean-Runt/Venus-CBFb-SMMHC FRET ratio 530/480, 1 h; Q01196+Q13951; hit rate 0.74% among 220,000;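 active means mean inhibition across duplicate retests at 20 µM reaching about 50%, limit read from the data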;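 further: 0% = DMSO wells and 100% = wells with excess untagged CBFb-SMMHC; inhibitors lower the FRET ratio by blocking Runt binding to CBFb-SMMHC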
Numbers without * were called inactive; ? = inconclusive; . = not tested or not shown.

SMILES	IMP-1 inh	RanGTP-Impb inh	Runt-CBFb FRET	VIM-2 inh	Runt-SMMHC FRET
CC(=Nc1ccc(Br)cc1)c1sc2ccccc2c1O	-2	49*	9	0	81
CCOc1ccc(NC(=O)c2ccccc2C(=O)c2ccccc2)cc1OCC	-2	-1	.	-2	.
CCCCc1cc(=O)oc2cc(C)cc(OCC(=O)NCc3ccncc3)c12	-2	2	.	2	.
CCC(C)c1ccc(N(C(=O)c2ccco2)C(C(=O)NC2CCCC2)c2cccnc2)cc1 (stereo not drawn)	-6	-3	.	-3	.
CC(=O)NNc1cc(N2CCOCC2)nc(N2CCOCC2)n1	-1	83*	49	0	86*
CCOC(=O)c1sc(N/N=C/c2cc(Br)c(O)c(OC)c2)nc1C	-5	27*	.	-3	.
Nc1c(C(=O)c2ccccc2)sc2nsc(SCCN3CCCC3)c12	2	-56	-33	8.3*	-142
CNC(C)C#Cc1ccc2sc3cccc(OC)c3c(=O)c2c1 (stereo not drawn)	1	38*	.	8	.
CC(=Nc1ccccc1)c1sc2ccccc2c1O	0	48*	14	1	-7
Cc1cccn2c(=O)c3cc(C#N)c(=NC(=O)c4ccccc4)n(Cc4ccco4)c3nc12	.	110*	.	.	.
NC(=O)c1ccc(Oc2cccc3cccnc23)c([N+](=O)[O-])c1	-2	-1	36	2	85*
CCOc1ccc(Cl)cc1S(=O)(=O)N1CCC(C(=O)NCc2ccco2)CC1	-4	3	.	-2	.
NC(=O)CC1Nc2cccc3cccc(c23)NC1=O (stereo not drawn)	9.1*	-3	8	8.1*	-40
COc1cc(-c2cc3nc4ccccc4n3c(N)c2C#N)cc(OC)c1OC	-1	25*	7	5	15
CC(=O)Nc1cccc(-c2nc3ccccc3s2)c1	-2	.	0	0	-3
O=C(O)c1ccc(S(=O)(=O)c2ccc3c(c2)C(=O)N(NC(=O)c2ccccc2)C3=O)cc1	5.1*	-3	-1	-2	0
CCN1CCN(Cc2c(O)ccc3c2O/C(=C\c2ccc(C)cc2)C3=O)CC1	2	22*	20	8.8*	92*
CCOC(CCNC(=O)c1cc(-c2cccs2)nc2ccccc12)OCC	-2	3	.	-1	.
CC(C)(C)n1nnnc1C(c1cc2cc3c(cc2[nH]c1=O)OCCO3)N1CCSCC1 (stereo not drawn)	-3	-2	1	-3	-2
COc1ccccc1N(CC(=O)N/N=C/c1c(O)ccc2ccccc12)S(C)(=O)=O	0	2	36	1	53*
CNC(C)C#Cc1ccc2oc3cc(C)c(C)cc3c(=O)c2c1 (stereo not drawn)	.	0	.	.	.
Cc1ccc(S(=O)(=O)NCCOCCNS(=O)(=O)c2ccc(C)cc2)cc1	-2	3	-2	-3	2
C=CCSc1nc2sc3c(c2c(=O)n1CC)CCC3	-3	-2	.	1	.
COCCOC(=O)c1cc(C(=O)c2cc(F)ccc2O)coc1=N	0	31*	40	-1	120*
CCOC(=O)c1cc2c(=O)n3ccccc3nc2n(Cc2ccco2)c1=NC(=O)c1cccnc1	-2	3	52*	2	46
SMILES	IMP-1 inh	RanGTP-Impb inh	Runt-CBFb FRET	VIM-2 inh	Runt-SMMHC FRET
COc1ccccc1NC(=O)c1cc2ccccc2o/c1=N\O	.	-2	48	.	62*
Cc1oc(-c2cccc(Cl)c2)nc1CS(=O)(=O)CC(=O)NCc1ccco1	-2	-3	.	0	.
Cc1ccc(-c2c3c([nH]c(=S)c2C#N)CCCC3)o1	9.7*	?	18	2	11
Cc1oc2c(C)c3oc(=O)c(CCC(=O)N4C[C@H]5C[C@@H](C4)c4cccc(=O)n4C5)c(C)c3cc2c1C	-4	3	.	3	.
Cc1cc(Nc2ccc3c(c2)OCCO3)c2ccccc2n1	-3	-1	0	1	-3
COc1cc(CCNC(=O)CCCn2c(=O)c3cccn3c3cccnc32)cc(OC)c1OC	-4	-2	.	-2	.
c1ccc(CCCN2CCN(c3ccccc3)CC2)cc1	-2	-3	.	-3	.
Oc1ccc(/C=N/Nc2cc(N3CCOCC3)nc(N3CCOCC3)n2)cc1O	-3	2	4	-2	10
CN(C(=O)N1CCN(c2ccccn2)CC1)c1ccccc1	-2	3	.	-1	-5
CCN(Cc1nc(-c2ccc(OC)c(OC)c2)no1)C(=O)c1ccc2c(c1)OCO2	-1	5	.	-2	.
CC(=O)N1CCc2c(sc(NC(=O)CS(=O)(=O)c3ccc(F)cc3)c2C#N)C1	.	2	.	.	.
